Consider 8 compounds from ChEMBL document CHEMBL1155674, “New isomalabaricane triterpenes from the marine sponge Stelletta globostellata that induce morphological changes in rat fibroblasts” (J Nat Prod, 2000).

Each structure is given as a SMILES string. Calls of active or inactive are those of the source. No cut-off for these calls is given here.

Data set [1] concerns P388. Put plainly: Cytotoxicity against mouse P388 cells at 18 uM by MTT assay. Type of data set: functional, cell-based. (In general: Tetrazolium dyes change colour on reduction, which living cells bring about.)
A short description of data set [2]: Cytotoxicity against rat 3Y1 cells at 18 uM after 72 hrs by MTT assay. Type of data set: cell-based. Conditions: 3y1, 72 h.
The nature of data set [3]: Induction of cell death in rat 3Y1 cells at 0.2 uM after 5 days after washing. The class given is cell-based. Conditions: 3y1, 120 h.
The next data set deals with 3Y1 cell line. Description: Induction of morphological changes in rat 3Y1 cells assessed as lost pseudopodia at 0.2 uM before washing. Type of data set: functional, cell-based. An outline of the steps:
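3Y1 B clone 1-6 fibroblasts, kept subconfluent in DMEM/10% fetal calf serum at 37 °C under 5% CO2, were seeded at 2 × 10⁴ cells/mL and incubated 24 h. Samples in MeOH were added. Morphology was checked by phase-contrast microscopy at 1, 5 and 24 h and on day 5. Some cultures were washed with fresh medium to test reversibility.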

Another data set deals with Staphylococcus aureus. Description: Antimicrobial activity against Staphylococcus aureus at 100 ug/disk. Type of data set: functional, organism-based.
In a further data set the test system is Bacillus subtilis. Put plainly: Antimicrobial activity against Bacillus subtilis at 100 ug/disk. The class given is functional, organism-based.
The subject of a further data set is Umbelopsis ramanniana. Put plainly: Antimicrobial activity against Mortierella ramanniana at 100 ug/disk. The class given is functional, organism-based.
Data set [4] in a line: Cytotoxicity against rat 3Y1 cells after 72 hrs by MTT assay. The class given is cell-based. An outline of the steps: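 3Y1 rat embryonic fibroblasts (B clone 1-6) in DMEM with 10% fetal calf serum were seeded at 300 cells/well and incubated 24 h. Samples were added, then plates were held 72 h at 37 °C. MTT (5 mg/mL in Ca/Mg-free PBS) was added for 4 h, formazan was dissolved in DMSO, and absorbance was read at 540 nm to give GI50.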

The test system of data set [5] is P388. Description: Cytotoxicity against mouse P388 cells by MTT assay. Type of data set: functional.
Another data set concerns Penicillium chrysogenum. Put plainly: Antimicrobial activity against Penicillium chrysogenum at 100 ug/disk. The class given is functional, organism-based.
The test system of another data set is Pseudomonas aeruginosa. Put plainly: Antimicrobial activity against Pseudomonas aeruginosa at 100 ug/disk. The class given is functional, organism-based.
In a further data set the test system is Escherichia coli. Description: Antimicrobial activity against Escherichia coli at 100 ug/disk. The class given is functional, organism-based.
Another data set has as its system Candida albicans. Description: Antimicrobial activity against Candida albicans at 100 ug/disk. Type of data set: functional, organism-based.
Data set [6] in a line: Induction of cell death in rat 3Y1 cells at 0.2 uM after 5 days without washing. The following applies: 3y1, 120 h.

Regarding `CC(=O)O[C@@H]1CC[C@@]2(C)[C@@H](CC[C@]3(C)/C(=C(\C)C(=O)/C=C/C(C)=C/C=C/C(C)(C)O)C(=O)C[C@@H]23)[C@@]1(C)C(=O)[O-].[Na+]` [GLOBOSTELLATIC ACID A], the Activity result in the data set on P388 [1] is “Not toxic”; in [2], “Non-toxic”.

On to `CC(=O)O[C@@H](CC=C(C)C)/C(C)=C/C=C/C(C)=C1\C(=O)C[C@H]2[C@@]3(C)CC[C@@H](OC(C)=O)[C@](C)(CO)[C@@H]3CC[C@]12C`, for which the outcome in data set [3] was Active. In the data set on 3Y1 cell line, the result was Active. Moreover, the result in the data set on Staphylococcus aureus, with Bacillus subtilis, in the data set with Umbelopsis ramanniana, in the data set on Penicillium chrysogenum, in the data set with Pseudomonas aeruginosa and with Escherichia coli was inactive. The outcome with Candida albicans was inactive. In data set [4], growth was halved (GI50 at 72 h) at 52 nM. The compound further displayed a GI50 in the data set on P388 [5] of 160 nM.

Turning to `CC(=O)O[C@H]1C[C@H]2[C@@]3(C)CC[C@H](OC(C)=O)C(C)(C)[C@@H]3CC[C@]2(C)/C1=C(C)/C=C/C=C(\C)[C@H](CC=C(C)C)OC(C)=O`, in [4], the GI50 at 72 h was found to be 1300 nM. Also, in the data set on P388 [5], halving of growth (GI50) required 1600 nM.

The compound `COc1cccc2c1C(=O)c1c(O)c3c(c(O)c1C2=O)C[C@@](O)(C(=O)CO)C[C@@H]3O[C@H]1C[C@H](N)[C@H](O)[C@H](C)O1` [DOXORUBICIN] yielded a GI50 at 72 h in data set [4] of 3.8 nM. In addition, in the data set on P388 [5], the GI50 came out at 12 nM.

As to `CC(C)=CCC/C(C)=C/C=C/C(C)=C1\C(=O)C[C@H]2[C@@]3(C)CC[C@H](O)[C@](C)(CO)[C@@H]3CC[C@]12C`, the outcome with 3Y1 cell line was Active. In addition, the result with Staphylococcus aureus, with Bacillus subtilis, in the data set with Umbelopsis ramanniana, in the data set on Penicillium chrysogenum, with Pseudomonas aeruginosa and with Escherichia coli was inactive. The result in the data set on Candida albicans was inactive. Besides, the GI50 at 72 h in [4] is 60 nM. The compound further returned a GI50 with P388 [5] of 190 nM. Besides, in [6], the outcome was Active.

`CC(=O)O[C@H]1CC[C@@]2(C)[C@@H](CC[C@]3(C)/C(=C(C)/C=C/C=C(\C)[C@@H](O)CC=C(C)C)C(=O)C[C@@H]23)C1(C)C` [STELLIFERIN A]: the result in the data set with 3Y1 cell line was Active. The result with Staphylococcus aureus, in the data set with Bacillus subtilis, in the data set on Umbelopsis ramanniana, with Penicillium chrysogenum, with Pseudomonas aeruginosa and in the data set on Escherichia coli was inactive. Further, the outcome in the data set with Candida albicans was inactive. Besides, the 50% growth inhibitory concentration (GI50) at 72 h in data set [4] stood at 34 nM. The same compound returned a GI50 with P388 [5] of 21 nM. In addition, the result in data set [6] was Active.

Consider `CC(C)=CCC/C(C)=C/C=C/C(C)=C1\C(=O)C[C@H]2[C@@]3(C)CC[C@H](O)C(C)(C)[C@@H]3CC[C@]12C` [STELLIFERIN D], for which the result in the data set on 3Y1 cell line was Active. Also, the result in the data set with Staphylococcus aureus, with Bacillus subtilis, with Umbelopsis ramanniana, with Penicillium chrysogenum, in the data set with Pseudomonas aeruginosa and in the data set on Escherichia coli was inactive. In addition, the outcome with Candida albicans was inactive. Further, in data set [4], the GI50 at 72 h came to 18 nM. Besides, in the data set with P388 [5], the GI50 amounted to 24 nM. Moreover, the result in [6] was Active.

Regarding `CC(=O)O[C@@H]1CC[C@@]2(C)[C@@H](CC[C@]3(C)/C(=C(C)/C=C/C=C(\C)[C@@H](O)CC=C(C)C)C(=O)C[C@@H]23)[C@@]1(C)CO`, the result in data set [3] was Active. Also, the outcome in the data set on 3Y1 cell line was Active. The outcome with Staphylococcus aureus, with Bacillus subtilis, in the data set on Umbelopsis ramanniana, in the data set on Penicillium chrysogenum, with Pseudomonas aeruginosa and in the data set on Escherichia coli was inactive. Also, the result in the data set with Candida albicans was inactive. In data set [4], this compound showed a GI50 at 72 h of 46 nM. It took 180 nM to inhibit growth with P388 [5] by half (GI50).

What is called GI50 is the concentration at which growth is held to half of that of the control.
